{"source": "ChEMBL document CHEMBL5303300", "about": "“EUbOPEN Chemogenomics Library - Multiplex” (2023)", "key": {"U2OS": {"test_system": "U2OS", "test": "Multiplex assay against U2OS", "type": "toxicity, cell-based", "details": "human, number of replicates 2", "in_short": "(§1)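 Four dyes were applied at seeding to live cells: Hoechst33342, BioTracker Green Microtubule Cytoskeleton Dye, MitoTracker Red and Annexin V Alexa Fluor 680. Imaging after compound addition used a CQ1 microscope at 37°C and 5% CO2. CellPathfinder machine-learning gating then sorted cells into Hoechst high-intensity objects or normal cells, normal cells into healthy, pyknosed or fragmented nuclei, and pyknosed cells into mitotic or apoptotic, with tubulin, mitochondrial-mass and membrane-permeability phenotypes given as per cents of healthy-nucleus cells.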"}, "HEK-293T": {"test_system": "HEK-293T", "test": "Multiplex assay against HEK293T", "type": "toxicity, cell-based", "details": "human, number of replicates 2", "in_short": "as §1"}, "[1]": {"details": "12 h, 1 µM, compound concentration 1 uM"}, "[2]": {"details": "12 h, 10 µM, compound concentration 10 uM"}, "[3]": {"details": "24 h, 1 µM, compound concentration 1 uM"}, "[4]": {"details": "24 h, 10 µM, compound concentration 10 uM"}, "[5]": {"details": "48 h, 1 µM, compound concentration 1 uM"}, "[6]": {"details": "48 h, 10 µM, compound concentration 10 uM"}}, "note": "Where “and” joins values, the source holds several entries; their conditions need not be identical. Identical values can stand only once.", "data": [{"smiles": "Cn1c(Nc2c(Cl)cccc2Cl)nc2ccc3nc[nH]c(=O)c3c21", "values": [{"measurement": "Population Apoptotic (%)", "setting": "U2OS; [1]", "result": "40% and 66%"}, {"measurement": "Population Healthy Nuclei (%)", "setting": "U2OS; [1]", "result": "64% and 87%"}, {"measurement": "Population Hoechst High Intensity Objects (%)", "setting": "U2OS; [1]", "result": 0, "unit": "%"}, {"measurement": "Population Membrane Permeable-Phenotype (%)", "setting": "U2OS; [1]", "result": "0% and 1%"}, {"measurement": "Population Mitochondria Different-Phenotype (%)", "setting": "U2OS; [1]", "result": 0, "unit": "%"}, {"measurement": "Population Mitotic Cells (%)", "setting": "U2OS; [1]", "result": "60% and 33%"}, {"measurement": "Population Normal (%)", "setting": "U2OS; [1]", "result": 100, "unit": "%"}, {"measurement": "Population Pyknosed Nuclei (%)", "setting": "U2OS; [1]", "result": "10% and 7%"}, {"measurement": "Population Tubulin-Different-Phenotype (%)", "setting": "U2OS; [1]", "result": "100% and 96%"}, {"measurement": "Population Apoptotic (%)", "setting": "U2OS; [2]", "result": "66% and 52%"}, {"measurement": "Population Healthy Nuclei (%)", "setting": "U2OS; [2]", "result": "59% and 84%"}, {"measurement": "Population Hoechst High Intensity Objects (%)", "setting": "U2OS; [2]", "result": 0, "unit": "%"}, {"measurement": "Population Membrane Permeable-Phenotype (%)", "setting": "U2OS; [2]", "result": "0% and 1%"}, {"measurement": "Population Mitochondria Different-Phenotype (%)", "setting": "U2OS; [2]", "result": "0% and 1%"}, {"measurement": "Population Mitotic Cells (%)", "setting": "U2OS; [2]", "result": "33% and 47%"}, {"measurement": "Population Normal (%)", "setting": "U2OS; [2]", "result": "100% and 99%"}, {"measurement": "Population Pyknosed Nuclei (%)", "setting": "U2OS; [2]", "result": "11% and 10%"}, {"measurement": "Population Tubulin-Different-Phenotype (%)", "setting": "U2OS; [2]", "result": "56% and 81%"}, {"measurement": "Population Apoptotic (%)", "setting": "U2OS; [3]", "result": "50% and 53%"}, {"measurement": "Population Healthy Nuclei (%)", "setting": "U2OS; [3]", "result": "62% and 87%"}, {"measurement": "Population Hoechst High Intensity Objects (%)", "setting": "U2OS; [3]", "result": 0, "unit": "%"}, {"measurement": "Population Membrane Permeable-Phenotype (%)", "setting": "U2OS; [3]", "result": "0% and 2%"}, {"measurement": "Population Mitochondria Different-Phenotype (%)", "setting": "U2OS; [3]", "result": "2% and 0%"}, {"measurement": "Population Mitotic Cells (%)", "setting": "U2OS; [3]", "result": "50% and 46%"}, {"measurement": "Population Normal (%)", "setting": "U2OS; [3]", "result": 100, "unit": "%"}, {"measurement": "Population Pyknosed Nuclei (%)", "setting": "U2OS; [3]", "result": "10% and 8%"}, {"measurement": "Population Tubulin-Different-Phenotype (%)", "setting": "U2OS; [3]", "result": "100% and 95%"}, {"measurement": "Population Apoptotic (%)", "setting": "U2OS; [4]", "result": "75% and 45%"}, {"measurement": "Population Healthy Nuclei (%)", "setting": "U2OS; [4]", "result": "55% and 78%"}, {"measurement": "Population Hoechst High Intensity Objects (%)", "setting": "U2OS; [4]", "result": "1% and 0%"}, {"measurement": "Population Membrane Permeable-Phenotype (%)", "setting": "U2OS; [4]", "result": 2, "unit": "%"}, {"measurement": "Population Mitochondria Different-Phenotype (%)", "setting": "U2OS; [4]", "result": 0, "unit": "%"}, {"measurement": "Population Mitotic Cells (%)", "setting": "U2OS; [4]", "result": "25% and 54%"}, {"measurement": "Population Normal (%)", "setting": "U2OS; [4]", "result": "98% and 100%"}, {"measurement": "Population Pyknosed Nuclei (%)", "setting": "U2OS; [4]", "result": "11% and 13%"}, {"measurement": "Population Tubulin-Different-Phenotype (%)", "setting": "U2OS; [4]", "result": "68% and 77%"}, {"measurement": "Population Apoptotic (%)", "setting": "U2OS; [5]", "result": "56% and 75%"}, {"measurement": "Population Healthy Nuclei (%)", "setting": "U2OS; [5]", "result": "58% and 89%"}, {"measurement": "Population Hoechst High Intensity Objects (%)", "setting": "U2OS; [5]", "result": 0, "unit": "%"}, {"measurement": "Population Membrane Permeable-Phenotype (%)", "setting": "U2OS; [5]", "result": "0% and 1%"}, {"measurement": "Population Mitochondria Different-Phenotype (%)", "setting": "U2OS; [5]", "result": 0, "unit": "%"}, {"measurement": "Population Mitotic Cells (%)", "setting": "U2OS; [5]", "result": "43% and 25%"}, {"measurement": "Population Normal (%)", "setting": "U2OS; [5]", "result": "100% and 99%"}, {"measurement": "Population Pyknosed Nuclei (%)", "setting": "U2OS; [5]", "result": "20% and 7%"}, {"measurement": "Population Tubulin-Different-Phenotype (%)", "setting": "U2OS; [5]", "result": "100% and 97%"}, {"measurement": "Population Apoptotic (%)", "setting": "U2OS; [6]", "result": "75% and 67%"}, {"measurement": "Population Healthy Nuclei (%)", "setting": "U2OS; [6]", "result": "21% and 58%"}, {"measurement": "Population Hoechst High Intensity Objects (%)", "setting": "U2OS; [6]", "result": "1% and 0%"}, {"measurement": "Population Membrane Permeable-Phenotype (%)", "setting": "U2OS; [6]", "result": "5% and 10%"}, {"measurement": "Population Mitochondria Different-Phenotype (%)", "setting": "U2OS; [6]", "result": "5% and 2%"}, {"measurement": "Population Mitotic Cells (%)", "setting": "U2OS; [6]", "result": "24% and 32%"}, {"measurement": "Population Normal (%)", "setting": "U2OS; [6]", "result": "98% and 99%"}, {"measurement": "Population Pyknosed Nuclei (%)", "setting": "U2OS; [6]", "result": "34% and 28%"}, {"measurement": "Population Tubulin-Different-Phenotype (%)", "setting": "U2OS; [6]", "result": "61% and 74%"}, {"measurement": "Population Apoptotic (%)", "setting": "HEK-293T; [1]", "result": "65% and 53%"}, {"measurement": "Population Fragmented Nuclei (%)", "setting": "HEK-293T; [1]", "result": "4% and 5%"}, {"measurement": "Population Healthy Nuclei (%)", "setting": "HEK-293T; [1]", "result": "77% and 80%"}, {"measurement": "Population Hoechst High Intensity Objects (%)", "setting": "HEK-293T; [1]", "result": "16% and 8%"}, {"measurement": "Population Membrane Permeable-Phenotype (%)", "setting": "HEK-293T; [1]", "result": "5% and 2%"}, {"measurement": "Population Mitochondria Different-Phenotype (%)", "setting": "HEK-293T; [1]", "result": "17% and 11%"}, {"measurement": "Population Mitotic Cells (%)", "setting": "HEK-293T; [1]", "result": "34% and 46%"}, {"measurement": "Population Normal (%)", "setting": "HEK-293T; [1]", "result": "84% and 91%"}, {"measurement": "Population Pyknosed Nuclei (%)", "setting": "HEK-293T; [1]", "result": "18% and 14%"}, {"measurement": "Population Tubulin-Different-Phenotype (%)", "setting": "HEK-293T; [1]", "result": "41% and 37%"}, {"measurement": "Total Cell Count", "setting": "HEK-293T; [1]", "result": "450 and 596"}, {"measurement": "Population Apoptotic (%)", "setting": "HEK-293T; [2]", "result": "29% and 35%"}, {"measurement": "Population Fragmented Nuclei (%)", "setting": "HEK-293T; [2]", "result": 1, "unit": "%"}, {"measurement": "Population Healthy Nuclei (%)", "setting": "HEK-293T; [2]", "result": "81% and 86%"}, {"measurement": "Population Hoechst High Intensity Objects (%)", "setting": "HEK-293T; [2]", "result": "4% and 5%"}, {"measurement": "Population Membrane Permeable-Phenotype (%)", "setting": "HEK-293T; [2]", "result": "1% and 2%"}, {"measurement": "Population Mitochondria Different-Phenotype (%)", "setting": "HEK-293T; [2]", "result": "17% and 12%"}, {"measurement": "Population Mitotic Cells (%)", "setting": "HEK-293T; [2]", "result": "70% and 64%"}, {"measurement": "Population Normal (%)", "setting": "HEK-293T; [2]", "result": "95% and 94%"}, {"measurement": "Population Pyknosed Nuclei (%)", "setting": "HEK-293T; [2]", "result": "16% and 11%"}, {"measurement": "Population Tubulin-Different-Phenotype (%)", "setting": "HEK-293T; [2]", "result": "40% and 36%"}, {"measurement": "Total Cell Count", "setting": "HEK-293T; [2]", "result": "676 and 839"}, {"measurement": "Population Apoptotic (%)", "setting": "HEK-293T; [3]", "result": "72% and 39%"}, {"measurement": "Population Fragmented Nuclei (%)", "setting": "HEK-293T; [3]", "result": "7% and 10%"}, {"measurement": "Population Healthy Nuclei (%)", "setting": "HEK-293T; [3]", "result": "78% and 79%"}, {"measurement": "Population Hoechst High Intensity Objects (%)", "setting": "HEK-293T; [3]", "result": "10% and 7%"}, {"measurement": "Population Membrane Permeable-Phenotype (%)", "setting": "HEK-293T; [3]", "result": 2, "unit": "%"}, {"measurement": "Population Mitochondria Different-Phenotype (%)", "setting": "HEK-293T; [3]", "result": "6% and 1%"}, {"measurement": "Population Mitotic Cells (%)", "setting": "HEK-293T; [3]", "result": "27% and 60%"}, {"measurement": "Population Normal (%)", "setting": "HEK-293T; [3]", "result": "89% and 92%"}, {"measurement": "Population Pyknosed Nuclei (%)", "setting": "HEK-293T; [3]", "result": "14% and 10%"}, {"measurement": "Population Tubulin-Different-Phenotype (%)", "setting": "HEK-293T; [3]", "result": "24% and 13%"}, {"measurement": "Total Cell Count", "setting": "HEK-293T; [3]", "result": "675 and 1010"}, {"measurement": "Population Apoptotic (%)", "setting": "HEK-293T; [4]", "result": "21% and 17%"}, {"measurement": "Population Fragmented Nuclei (%)", "setting": "HEK-293T; [4]", "result": 2, "unit": "%"}, {"measurement": "Population Healthy Nuclei (%)", "setting": "HEK-293T; [4]", "result": "85% and 81%"}, {"measurement": "Population Hoechst High Intensity Objects (%)", "setting": "HEK-293T; [4]", "result": 3, "unit": "%"}, {"measurement": "Population Membrane Permeable-Phenotype (%)", "setting": "HEK-293T; [4]", "result": 2, "unit": "%"}]}]}
